Data: ChEMBL document CHEMBL2034880, “Synthesis and biological evaluation of pyrimidine-based dual inhibitors of human epidermal growth factor receptor 1 (HER-1) and HER-2 tyrosine kinases” (J Med Chem, 2012)
pIC50: −log10 of the molar value.

Tests used:
[1] = Half life in human liver microsomes at 5 uM
[2] = Half life in rat liver microsomes at 5 uM
SK-BR-3 = test: Cytotoxicity against human SKBR3 cells overexpressing HER-2 gene after 72 hrs by SRB assay; assay type: functional, cell-based; conditions: SK-BR-3, 72 h
Outline: (§1)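 A431 and SK-Br3 cells grown in DMEM (4.5 g/L glucose, 1.5 g/L sodium bicarbonate) with 10% FBS at 37 °C, humidified 5% CO2. Proliferation/growth inhibition IC50 values are means of three independent experiments, each run in duplicate.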

A-431 = test: Cytotoxicity against human A431 cells overexpressing HER-1 gene after 72 hrs by SRB assay; assay type: functional, cell-based; conditions: A-431, 72 h; outline: as §1
[3] = Half life in dog liver microsomes at 5 uM
[4] = Half life in mouse liver microsomes at 5 uM
[5] = Oral bioavailability in Sprague-Dawley rat at 5 mg/kg; assay type: ADME, organism-based; conditions: in vivo
Outline: (§2)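 Male ICR mice (27 5 g) and male Sprague-Dawley rats (250 10 g), n = 3 per route. Single oral gavage dose (mice 10 mg/kg, rats 5 mg/kg) and tail-vein iv dose (mice 2 mg/kg, rats 1 mg/kg). Compound given as HCl salt in 30% PEG400 and 5% ethanol in distilled water. Jugular blood drawn at set times over at least 24 h into heparin. Plasma level measured by LC/MS/MS after acetonitrile protein precipitation.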

[6] = AUC (0 to last) in Sprague-Dawley rat at 5 mg/kg, po; assay type: ADME, organism-based; set-up: dose 5 mg/kg, route oral, time 0 - last; conditions: plasma; outline: as §2
[7] = AUC (0 to last) in ICR mouse at 10 mg/kg, po; assay type: ADME, organism-based; set-up: time 0 - last, dose 10 mg/kg, route oral; conditions: plasma; outline: as §2
[8] = Half life in ICR mouse at 10 mg/kg, po; assay type: ADME, organism-based; set-up: dose 10 mg/kg, route oral; conditions: in vivo; outline: as §2
[9] = Cmax in ICR mouse at 10 mg/kg, po; assay type: ADME, organism-based; set-up: dose 10 mg/kg, route oral; conditions: in vivo; outline: as §2
[10] = Cmax in Sprague-Dawley rat at 5 mg/kg, po; assay type: ADME, organism-based; set-up: dose 5 mg/kg, route oral; conditions: in vivo; outline: as §2
[11] = Half life in Sprague-Dawley rat at 5 mg/kg, po; assay type: ADME, organism-based; set-up: dose 5 mg/kg, route oral; conditions: in vivo; outline: as §2
[12] = Oral bioavailability in ICR mouse at 10 mg/kg; assay type: ADME, organism-based; conditions: in vivo; outline: as §2
[13] = target: Insulin-like growth factor 1 receptor (Homo sapiens, UniProt P08069); conditions: 3 uM
[14] = target: Tyrosine-protein kinase JAK2 (Homo sapiens, UniProt O60674); conditions: 3 uM
[15] = target: T1, Receptor tyrosine-protein kinase erbB-2 (Homo sapiens, UniProt P04626); conditions: SK-BR-3, 1 uM
T1 sequence (P04626 whole entry): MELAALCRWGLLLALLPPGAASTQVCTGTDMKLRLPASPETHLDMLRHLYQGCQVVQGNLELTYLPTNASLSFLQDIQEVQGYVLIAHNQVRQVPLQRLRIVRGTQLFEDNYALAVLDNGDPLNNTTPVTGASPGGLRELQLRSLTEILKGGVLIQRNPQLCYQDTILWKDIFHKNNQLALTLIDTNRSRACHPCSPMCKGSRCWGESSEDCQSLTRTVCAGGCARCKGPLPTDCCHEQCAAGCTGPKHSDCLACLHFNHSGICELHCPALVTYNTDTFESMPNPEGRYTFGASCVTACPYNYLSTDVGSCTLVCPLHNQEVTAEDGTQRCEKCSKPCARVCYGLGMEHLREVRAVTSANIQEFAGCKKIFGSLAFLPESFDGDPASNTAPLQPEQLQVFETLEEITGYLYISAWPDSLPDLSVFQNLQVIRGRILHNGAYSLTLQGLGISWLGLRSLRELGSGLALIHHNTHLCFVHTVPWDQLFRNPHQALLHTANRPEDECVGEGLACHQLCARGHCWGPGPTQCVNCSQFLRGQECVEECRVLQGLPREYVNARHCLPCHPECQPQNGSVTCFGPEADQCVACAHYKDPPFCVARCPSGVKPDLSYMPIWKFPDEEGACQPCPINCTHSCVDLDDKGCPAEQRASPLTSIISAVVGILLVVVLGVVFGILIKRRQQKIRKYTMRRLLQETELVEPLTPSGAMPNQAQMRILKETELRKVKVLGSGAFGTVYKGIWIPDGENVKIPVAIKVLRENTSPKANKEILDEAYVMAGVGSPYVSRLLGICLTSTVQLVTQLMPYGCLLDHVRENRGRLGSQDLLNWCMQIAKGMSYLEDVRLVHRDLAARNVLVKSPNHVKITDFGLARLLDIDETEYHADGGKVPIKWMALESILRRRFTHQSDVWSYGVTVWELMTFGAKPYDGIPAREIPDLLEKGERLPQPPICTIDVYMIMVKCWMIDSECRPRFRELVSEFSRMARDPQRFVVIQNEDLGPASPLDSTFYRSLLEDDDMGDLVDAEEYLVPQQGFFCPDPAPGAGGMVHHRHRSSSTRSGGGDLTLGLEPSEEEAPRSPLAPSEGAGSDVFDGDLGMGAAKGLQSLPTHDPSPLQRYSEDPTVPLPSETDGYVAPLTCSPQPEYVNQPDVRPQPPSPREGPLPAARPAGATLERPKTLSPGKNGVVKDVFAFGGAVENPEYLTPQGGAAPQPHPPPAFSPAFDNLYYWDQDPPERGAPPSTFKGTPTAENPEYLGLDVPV

[16] = target: Mast/stem cell growth factor receptor Kit (Homo sapiens, UniProt P10721); conditions: 3 uM
[17] = target: Tyrosine-protein kinase ABL1 (Homo sapiens, UniProt P00519); test: Inhibition of Abl at 3 uM
Sequence of Tyrosine-protein kinase ABL1 (P00519 whole entry): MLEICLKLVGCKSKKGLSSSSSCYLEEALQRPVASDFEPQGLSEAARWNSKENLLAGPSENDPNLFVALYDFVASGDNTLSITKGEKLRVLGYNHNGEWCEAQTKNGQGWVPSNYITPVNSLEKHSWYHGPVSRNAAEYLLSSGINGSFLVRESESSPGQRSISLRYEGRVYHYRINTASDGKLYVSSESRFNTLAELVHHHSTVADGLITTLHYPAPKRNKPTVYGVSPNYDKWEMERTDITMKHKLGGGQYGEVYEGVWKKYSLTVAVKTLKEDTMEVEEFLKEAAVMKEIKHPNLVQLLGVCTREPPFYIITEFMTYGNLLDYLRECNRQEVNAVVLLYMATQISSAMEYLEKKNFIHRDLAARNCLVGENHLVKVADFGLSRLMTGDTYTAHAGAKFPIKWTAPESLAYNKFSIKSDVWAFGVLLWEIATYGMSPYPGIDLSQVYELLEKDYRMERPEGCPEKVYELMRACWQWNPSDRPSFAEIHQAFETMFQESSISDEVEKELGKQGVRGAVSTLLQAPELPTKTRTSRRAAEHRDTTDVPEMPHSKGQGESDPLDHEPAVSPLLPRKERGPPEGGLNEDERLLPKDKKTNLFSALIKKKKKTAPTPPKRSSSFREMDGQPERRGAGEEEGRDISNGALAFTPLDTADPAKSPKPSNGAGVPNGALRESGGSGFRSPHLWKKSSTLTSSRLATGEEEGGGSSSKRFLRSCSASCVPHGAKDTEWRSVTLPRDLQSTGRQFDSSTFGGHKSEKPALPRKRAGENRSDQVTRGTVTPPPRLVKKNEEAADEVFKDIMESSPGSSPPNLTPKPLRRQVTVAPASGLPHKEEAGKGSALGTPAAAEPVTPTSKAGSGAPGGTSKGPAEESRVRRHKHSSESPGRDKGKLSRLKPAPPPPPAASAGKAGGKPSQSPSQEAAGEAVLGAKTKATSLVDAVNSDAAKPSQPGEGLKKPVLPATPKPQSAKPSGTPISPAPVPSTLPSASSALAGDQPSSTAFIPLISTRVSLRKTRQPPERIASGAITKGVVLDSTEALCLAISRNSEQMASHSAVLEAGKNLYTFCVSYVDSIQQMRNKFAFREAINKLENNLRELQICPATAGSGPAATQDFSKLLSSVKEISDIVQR

[18] = target: Platelet-derived growth factor receptor beta (Homo sapiens, UniProt P09619); conditions: 3 uM
[19] = target: Receptor-type tyrosine-protein kinase FLT3 (Homo sapiens) (UniProt P36888); conditions: 3 uM
[20] = target: Tyrosine-protein kinase Blk (Homo sapiens) (UniProt P51451); test: Inhibition of Blk at 3 uM
[21] = target: Aurora kinase A (Homo sapiens) (UniProt O14965); test: Inhibition of Aurora A at 3 uM
Focal adhesion kinase 1 = Focal adhesion kinase 1 (Homo sapiens, UniProt Q05397); conditions: 3 uM
[22] = target: 5'-AMP-activated protein kinase catalytic subunit alpha-1 (Homo sapiens, UniProt Q13131); conditions: 3 uM
[23] = target: Platelet-derived growth factor receptor alpha (Homo sapiens, UniProt P16234); conditions: 3 uM
[24] = target: Serine/threonine-protein kinase STK11 (Homo sapiens) (UniProt Q15831); conditions: 3 uM
[25] = target: Hepatocyte growth factor receptor (Homo sapiens, UniProt P08581); test: Inhibition of MET at 3 uM
Sequence of Hepatocyte growth factor receptor (P08581 whole entry): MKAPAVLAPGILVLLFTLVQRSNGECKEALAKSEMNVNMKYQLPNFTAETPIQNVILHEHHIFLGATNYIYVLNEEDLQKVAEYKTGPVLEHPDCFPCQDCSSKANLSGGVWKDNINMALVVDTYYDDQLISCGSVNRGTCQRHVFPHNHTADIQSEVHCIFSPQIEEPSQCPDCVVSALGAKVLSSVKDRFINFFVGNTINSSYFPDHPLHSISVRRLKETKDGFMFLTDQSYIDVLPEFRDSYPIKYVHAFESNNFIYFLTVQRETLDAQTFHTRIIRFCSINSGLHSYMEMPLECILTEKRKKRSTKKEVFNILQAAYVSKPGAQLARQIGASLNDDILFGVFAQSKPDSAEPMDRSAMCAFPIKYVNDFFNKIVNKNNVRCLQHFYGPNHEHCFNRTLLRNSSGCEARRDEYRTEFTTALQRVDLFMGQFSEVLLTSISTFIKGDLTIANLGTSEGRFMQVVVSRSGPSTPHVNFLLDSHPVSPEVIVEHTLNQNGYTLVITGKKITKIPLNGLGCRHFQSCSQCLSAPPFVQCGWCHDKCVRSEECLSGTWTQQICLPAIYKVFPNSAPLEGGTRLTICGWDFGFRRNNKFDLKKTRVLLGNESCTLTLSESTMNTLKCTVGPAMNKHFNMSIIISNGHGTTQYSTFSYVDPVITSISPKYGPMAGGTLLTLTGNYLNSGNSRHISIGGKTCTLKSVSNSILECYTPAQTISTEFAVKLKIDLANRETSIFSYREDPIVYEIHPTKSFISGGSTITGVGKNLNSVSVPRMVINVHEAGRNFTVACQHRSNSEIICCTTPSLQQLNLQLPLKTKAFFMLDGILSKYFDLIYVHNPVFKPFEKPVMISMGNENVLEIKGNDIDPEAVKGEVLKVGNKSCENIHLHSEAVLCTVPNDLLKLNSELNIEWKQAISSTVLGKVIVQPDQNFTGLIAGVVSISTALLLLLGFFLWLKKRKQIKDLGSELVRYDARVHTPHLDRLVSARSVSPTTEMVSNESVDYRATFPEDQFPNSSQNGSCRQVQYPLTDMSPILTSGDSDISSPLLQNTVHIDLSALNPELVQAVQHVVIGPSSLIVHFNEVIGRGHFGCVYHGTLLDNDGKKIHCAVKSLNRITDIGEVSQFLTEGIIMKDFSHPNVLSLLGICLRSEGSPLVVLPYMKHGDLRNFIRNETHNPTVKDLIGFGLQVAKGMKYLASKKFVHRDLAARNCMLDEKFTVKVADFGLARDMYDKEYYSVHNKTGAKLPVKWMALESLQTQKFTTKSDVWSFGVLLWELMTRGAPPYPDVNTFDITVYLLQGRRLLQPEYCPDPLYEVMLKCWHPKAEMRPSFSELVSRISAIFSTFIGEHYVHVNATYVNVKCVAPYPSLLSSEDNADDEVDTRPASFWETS

[26] = target: Tyrosine-protein kinase SYK (Homo sapiens, UniProt P43405); test: Inhibition of Syk at 3 uM
[27] = target: Vascular endothelial growth factor receptor 1 (Homo sapiens, UniProt P17948); test: Inhibition of Flt1 at 3 uM
Sequence of Vascular endothelial growth factor receptor 1 (P17948 whole entry): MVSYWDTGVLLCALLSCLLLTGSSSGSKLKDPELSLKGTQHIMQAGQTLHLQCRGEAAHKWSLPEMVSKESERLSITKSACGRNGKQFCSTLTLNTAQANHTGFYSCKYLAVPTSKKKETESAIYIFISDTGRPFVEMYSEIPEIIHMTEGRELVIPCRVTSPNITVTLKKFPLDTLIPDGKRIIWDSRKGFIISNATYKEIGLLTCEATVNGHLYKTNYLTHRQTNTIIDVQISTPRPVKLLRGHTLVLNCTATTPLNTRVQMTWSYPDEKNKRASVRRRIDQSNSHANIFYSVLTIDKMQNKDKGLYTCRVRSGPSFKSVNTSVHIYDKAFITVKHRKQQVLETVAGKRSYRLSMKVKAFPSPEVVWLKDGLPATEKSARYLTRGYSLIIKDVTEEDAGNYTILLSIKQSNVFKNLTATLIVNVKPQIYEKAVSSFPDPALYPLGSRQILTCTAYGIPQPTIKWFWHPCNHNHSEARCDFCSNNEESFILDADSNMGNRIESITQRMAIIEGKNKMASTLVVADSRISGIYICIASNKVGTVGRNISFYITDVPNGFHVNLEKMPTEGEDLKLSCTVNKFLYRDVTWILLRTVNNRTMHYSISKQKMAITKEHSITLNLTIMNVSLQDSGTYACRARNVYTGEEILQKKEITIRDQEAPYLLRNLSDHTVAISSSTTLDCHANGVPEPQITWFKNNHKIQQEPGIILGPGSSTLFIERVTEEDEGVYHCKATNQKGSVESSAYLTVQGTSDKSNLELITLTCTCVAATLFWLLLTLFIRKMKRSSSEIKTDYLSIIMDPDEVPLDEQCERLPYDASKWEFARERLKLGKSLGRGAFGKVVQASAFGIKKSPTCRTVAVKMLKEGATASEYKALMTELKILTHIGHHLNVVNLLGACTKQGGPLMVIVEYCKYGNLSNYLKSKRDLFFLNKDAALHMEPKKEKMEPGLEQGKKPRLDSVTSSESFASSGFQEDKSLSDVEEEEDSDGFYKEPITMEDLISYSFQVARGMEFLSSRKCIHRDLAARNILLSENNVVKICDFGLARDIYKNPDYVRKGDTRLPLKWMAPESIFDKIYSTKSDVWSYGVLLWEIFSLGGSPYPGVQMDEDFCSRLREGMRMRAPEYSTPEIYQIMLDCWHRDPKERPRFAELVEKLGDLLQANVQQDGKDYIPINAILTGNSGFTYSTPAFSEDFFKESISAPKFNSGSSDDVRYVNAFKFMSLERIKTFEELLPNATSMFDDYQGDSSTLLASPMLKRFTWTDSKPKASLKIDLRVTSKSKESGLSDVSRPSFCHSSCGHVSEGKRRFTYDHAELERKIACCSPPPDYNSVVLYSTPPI

[28] = target: Dual specificity mitogen-activated protein kinase kinase 1 (Homo sapiens, UniProt Q02750); conditions: 3 uM
[29] = target: T1, Receptor tyrosine-protein kinase erbB-2; conditions: SK-BR-3, 1 uM; remark: listed apart in the source
[30] = target: Fibroblast growth factor receptor 1 (Homo sapiens, UniProt P11362); conditions: 3 uM
[31] = target: Cyclin-dependent kinase 1/cyclin B1 (Homo sapiens) (UniProt P06493+P14635); conditions: 3 uM
[32] = target: Serine/threonine-protein kinase pim-1 (Homo sapiens, UniProt P11309); conditions: 3 uM
Insulin receptor = Insulin receptor (Homo sapiens, UniProt P06213); conditions: 3 uM

Structure (SMILES): C=CC(=O)NCc1coc(-c2c(N)ncnc2Nc2ccc(Cl)c(Cl)c2F)n1
- half-life at 5 µM ([1]; liver microsomes): > 100 min
- half-life at 5 µM ([2]; liver microsomes): > 100 min
- pIC50 (SK-BR-3): 7.03
- pIC50 (A-431): 6.55
- half-life at 5 µM ([3]; liver microsomes): > 100 min
- half-life at 5 µM ([4]; liver microsomes): 74 min

Structure (SMILES): C=CC(=O)NCc1coc(-c2c(N)ncnc2Nc2ccc(Oc3ccc(C)nc3)c(Cl)c2)n1
- pIC50 (SK-BR-3): 8.21
- pIC50 (A-431): 7.17

Structure (SMILES): C=CC(=O)NCc1coc(-c2c(N)ncnc2Nc2ccc(Oc3ccc(Cl)cc3Cl)c(Cl)c2)n1
- pIC50 (SK-BR-3): 8.19
- pIC50 (A-431): 6.98

Structure (SMILES): C=CC(=O)NCc1coc(-c2c(N)ncnc2Nc2ccc(Oc3ccccc3)c(Cl)c2)n1
- half-life at 5 µM ([1]; liver microsomes): > 100 min
- half-life at 5 µM ([2]; liver microsomes): 59 min
- pIC50 (SK-BR-3): 8.51
- pIC50 (A-431): 7.22
- half-life at 5 µM ([3]; liver microsomes): > 100 min
- half-life at 5 µM ([4]; liver microsomes): 48 min

Structure (SMILES): C=CC(=O)NCc1coc(-c2c(N)ncnc2Nc2ccc(Oc3cc(C(F)(F)F)nn3C)c(Cl)c2)n1
- half-life at 5 µM ([1]; microsomes): > 100 min
- half-life at 5 µM ([2]; microsomes): > 100 min
- pIC50 (SK-BR-3): 8.48
- pIC50 (A-431): 7.19
- half-life at 5 µM ([3]; microsomes): > 100 min
- half-life at 5 µM ([4]; microsomes): > 100 min

Structure (SMILES): C=CC(=O)NCc1coc(-c2c(N)ncnc2Nc2ccc(Oc3cccc(F)c3)c(Cl)c2)n1
- half-life at 5 µM ([1]; liver microsomes): > 100 min
- half-life at 5 µM ([2]; liver microsomes): 54 min
- pIC50 (SK-BR-3): 9.30
- pIC50 (A-431): 7.12
- half-life at 5 µM ([3]; liver microsomes): > 100 min
- half-life at 5 µM ([4]; liver microsomes): > 100 min

Structure (SMILES): C=CC(=O)NCc1coc(-c2c(N)ncnc2Nc2ccc(Oc3ccccc3F)c(Cl)c2)n1
- pIC50 (SK-BR-3): 8.33
- pIC50 (A-431): 7.54

Structure (SMILES): C=CC(=O)NCc1coc(-c2c(N)ncnc2Nc2ccc(Oc3ccccn3)c(Cl)c2)n1
- half-life at 5 µM ([1]; liver microsomes): 39 min
- half-life at 5 µM ([2]; liver microsomes): 16 min
- pIC50 (SK-BR-3): 8.77
- pIC50 (A-431): 7.44
- half-life at 5 µM ([3]; liver microsomes): 24 min
- half-life at 5 µM ([4]; liver microsomes): 15 min

Structure (SMILES): C=CC(=O)NCc1coc(-c2c(N)ncnc2Nc2ccc(OCc3ccccn3)c(Cl)c2)n1.Cl
- bioavailability [5]: 21.9%
- AUC(0-t) [6]: 0.44 µg·h/mL
- AUC(0-t) [7]: 0.455 µg·h/mL
- half-life [8]: 1660 min
- Cmax [9]: 0.283 µg/mL
- Cmax [10]: 0.189 µg/mL
- half-life [11]: 194 min
- bioavailability [12]: 21.6%

Structure (SMILES): C=CC(=O)NCC#Cc1cncnc1Nc1ccc(OCc2ccccn2)c(Cl)c1
- pIC50 (SK-BR-3): < 6.00
- pIC50 (A-431): < 6.00

Structure (SMILES): C=CC(=O)NCc1coc(-c2c(N)ncnc2Nc2ccc(OCc3cccc(F)c3)c(Cl)c2)n1
- half-life at 5 µM ([1]; liver microsomes): 45 min
- half-life at 5 µM ([2]; liver microsomes): 29 min
- pIC50 (SK-BR-3): 8.41
- pIC50 (A-431): 7.23
- half-life at 5 µM ([3]; liver microsomes): > 100 min

Structure (SMILES): C=CC(=O)NCc1coc(-c2c(N)ncnc2Nc2ccc(OCc3ccccn3)c(F)c2)n1
- half-life at 5 µM ([1]; liver microsomes): 27 min
- half-life at 5 µM ([2]; liver microsomes): 16 min
- pIC50 (SK-BR-3): 8.21
- pIC50 (A-431): 7.20
- half-life at 5 µM ([3]; liver microsomes): 44 min
- half-life at 5 µM ([4]; liver microsomes): 9 min

Structure (SMILES): C=CC(=O)NCCNC(=O)c1c(N)ncnc1Nc1ccc(OCc2ccccn2)c(Cl)c1
- pIC50 (SK-BR-3): < 6.00
- pIC50 (A-431): < 6.00

Structure (SMILES): C=CC(=O)NCc1coc(-c2c(N)ncnc2Nc2ccc(OCc3ccccn3)c(Cl)c2)n1
- inhibition [13]: 0%
- inhibition [14]: 0%
- inhibition [15]: 68.2%
- inhibition [16]: 0%
- inhibition [17]: 15%
- inhibition [18]: 0%
- inhibition [19]: 0%
- inhibition [20]: 77%
- inhibition [21]: 42%
- inhibition (Focal adhesion kinase 1): 0%
- inhibition [22]: 0%
- inhibition [23]: 0%
- inhibition [24]: 0%
- inhibition [25]: 13%
- inhibition [26]: 15%
- inhibition [27]: 15%
- inhibition [28]: 14%
- inhibition [29]: 87.5%
- inhibition [30]: 0%
- inhibition [31]: 0%
- inhibition [32]: 2%
- inhibition (Insulin receptor): 0%

Structure (SMILES): C=CC(=O)NCc1coc(-c2c(N)ncnc2Nc2ccc(Oc3cccc(Cl)c3Cl)c(Cl)c2)n1
- pIC50 (SK-BR-3): 7.74
- pIC50 (A-431): 6.95

Structure (SMILES): C=CC(=O)NCc1coc(-c2c(N)ncnc2Nc2ccc(Oc3ccc(C)nc3)c(C)c2)n1
- half-life at 5 µM ([1]; microsomes): 39 min
- half-life at 5 µM ([2]; microsomes): 17 min
- pIC50 (SK-BR-3): 8.96
- pIC50 (A-431): 7.19
- half-life at 5 µM ([3]; microsomes): 41 min
- half-life at 5 µM ([4]; microsomes): 43 min

Structure (SMILES): C=CC(=O)NCc1coc(-c2c(N)ncnc2Nc2ccc(Oc3cc(Cl)ccc3Cl)c(Cl)c2)n1
- half-life at 5 µM ([1]; liver microsomes): 96 min
- half-life at 5 µM ([2]; liver microsomes): 51 min
- pIC50 (SK-BR-3): 8.72
- pIC50 (A-431): 6.74
- half-life at 5 µM ([3]; liver microsomes): > 100 min
- half-life at 5 µM ([4]; liver microsomes): 57 min

Structure (SMILES): C=CC(=O)NCc1cc(-c2cncnc2Nc2ccc(OCc3ccccn3)c(Cl)c2)on1
- pIC50 (SK-BR-3): 6.91
- pIC50 (A-431): 8.66

Structure (SMILES): C=CC(=O)NCc1coc(-c2c(N)ncnc2Nc2ccc(Oc3ccc(F)cc3)c(Cl)c2)n1
- half-life at 5 µM ([1]; liver microsomes): > 100 min
- half-life at 5 µM ([2]; liver microsomes): 66 min
- pIC50 (SK-BR-3): 8.22
- pIC50 (A-431): 7.41
- half-life at 5 µM ([3]; liver microsomes): > 100 min
- half-life at 5 µM ([4]; liver microsomes): > 100 min

Structure (SMILES): C=CC(=O)NCc1coc(-c2c(N)ncnc2Nc2ccc(F)c(Cl)c2)n1
- half-life at 5 µM ([1]; liver microsomes): 16 min
- half-life at 5 µM ([2]; liver microsomes): 24 min
- pIC50 (SK-BR-3): 7.47
- pIC50 (A-431): 7.28
- half-life at 5 µM ([3]; liver microsomes): 9 min
- half-life at 5 µM ([4]; liver microsomes): 9 min

Structure (SMILES): C=CC(=O)NCc1coc(-c2cncnc2Nc2ccc(OCc3ccccn3)c(Cl)c2)n1
- pIC50 (SK-BR-3): 8.01
- pIC50 (A-431): 6.98

Structure (SMILES): C=CC(=O)NCc1coc(-c2c(N)ncnc2Nc2ccc(Oc3ccnn3C)c(Cl)c2)n1
- half-life at 5 µM ([1]; microsomes): > 100 min
- half-life at 5 µM ([2]; microsomes): 25 min
- pIC50 (SK-BR-3): 8.40
- pIC50 (A-431): 7.18
- half-life at 5 µM ([3]; microsomes): 51 min
- half-life at 5 µM ([4]; microsomes): 39 min

Structure (SMILES): C=CC(=O)Nc1cccc(-c2cncnc2Nc2ccc(OCc3ccccn3)c(Cl)c2)c1
- pIC50 (SK-BR-3): 8.21
- pIC50 (A-431): 6.23

Structure (SMILES): C=CC(=O)NCc1coc(-c2c(N)ncnc2Nc2ccc(Oc3cccnc3)c(Cl)c2)n1
- half-life at 5 µM ([1]; liver microsomes): 15 min
- half-life at 5 µM ([2]; liver microsomes): 9 min
- pIC50 (SK-BR-3): 8.62
- pIC50 (A-431): 7.17
- half-life at 5 µM ([3]; liver microsomes): 39 min
- half-life at 5 µM ([4]; liver microsomes): 18 min
